Article PMC7671694 (Pharmaceutical Biology, 2020)
“Also recorded” adds a separate entry of the source.

Experiments:
Format in all cases: in vivo, Swiss male mice
[1] = tested on: scopolamine-induced memory impairment in mice; assay: Novel object recognition test; conditions: test phase
Method in brief: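 Swiss male mice, n = 10/group. Test compound (5, 10 or 15 mg/kg) p.o. in saline 1 h before, scopolamine 1.5 mg/kg i.p. 30 min before. Box is 45 × 45 × 50 cm; 5-min sample phase, then 5-min test 24 h later with one object replaced. Nose/forepaw contact is scored as exploration, normalized to total exploration time. Repeated-measures two-way ANOVA, Tukey; mean ± SEM.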

[2] = tested on: scopolamine-induced memory impairment in mice; assay: Y-maze test in scopolamine-treated mice; conditions: scopolamine 1.5 mg/kg i.p. alone; compared with control group; p < 0.01
Method in brief: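 Swiss male mice, n = 10/group. Test compound p.o. in saline 1 h before, scopolamine 1.5 mg/kg i.p. 30 min before a 10-min session. Arm entry means all four legs inside. Alternation (%) = alternations/(total entries − 2) × 100; entries serve as locomotor index. Arms cleaned with 10% ethanol. One-way ANOVA, Tukey; mean ± SEM.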

[3] = tested on: scopolamine-induced memory impairment in mice; assay: Morris water maze; conditions: scopolamine 1.5 mg/kg i.p. alone
Method in brief: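 Swiss male mice, n = 10/group. Test compound p.o. in saline 1 h before, scopolamine 1.5 mg/kg i.p. 30 min before each session. Training runs over 6 days, 4 trials/day about 2 min apart, maximum 1 min per trial, then 10 s on the platform if not found. Day 7 probe without platform. Mean ± SEM; repeated-measures two-way ANOVA (training), one-way ANOVA (probe), Tukey.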

[4] = training trials, day 1 to day 6

SMILES | normalized time exploring novel object versus familiar object ([1]; 5 mg/kg p.o. + scopolamine 1.5 mg/kg i.p., p < 0.001) | normalized time exploring novel object versus familiar object ([1]; scopolamine 1.5 mg/kg i.p. alone, p > 0.05) | spontaneous alternation (%) [2] | time spent in the target quadrant ([3]; probe trial day 7, compared with control group) | escape latency [3, 4] | travel (swimming) distance [3, 4]
COc1cc2c(cc1OC)C(=O)C(CC1CCN(Cc3ccccc3)CC1)C2 (stereo not drawn) [donepezil] | significantly longer |  |  |  |  | 
CN1[C@@H]2C[C@@H](OC(=O)[C@H](CO)c3ccccc3)C[C@H]1[C@@H]1O[C@@H]12 [scopolamine] |  | no statistically significant difference | significantly lower; also recorded: significantly decreased | significantly lower; also recorded: decreased | no significant differences | no significant differences
